# Results taken from ChEMBL document CHEMBL3120102, “Structure-based design, synthesis and biological evaluation of novel anthra[1,2-d]imidazole-6,11-dione homologues as potential antitumor agents” (2013).
# Tests used:
# Format in all cases: functional
# SR = experiment: Cytotoxicity against human SR cells assessed as growth inhibition after 48 hrs by SRB assay
# In short: (§1)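 NCI 60-cell-line screen, two stages. Five-dose testing at […]. Cellular protein measured by sulforhodamine B colorimetry after 48 h drug exposure. A time-zero control and drug-free plates are used to derive GI50, TGI and LC50 from dose-response curves plotted as log10 concentration per cell line.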
# HCC 2998 = experiment: Cytotoxicity against human HCC2998 cells assessed as growth inhibition after 48 hrs by SRB assay
# In short: (§2)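 NCI 60-cell-line five-dose screen at […]. Drug exposure was 48 h, followed by sulforhodamine B protein staining. GI50, TGI and LC50 were calculated against a time-zero control and untreated plates, with dose–response curves plotted from log10 concentration.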
# HCT-15 = experiment: Cytotoxicity against human HCT15 cells assessed as growth inhibition after 48 hrs by SRB assay; in short: as §2
# NCI-H23 = experiment: Cytotoxicity against human NCI-H23 cells assessed as growth inhibition after 48 hrs by SRB assay
# In short: (§3)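 NCI 60-cell-line screen, five-dose stage: each cell line exposed for 48 h to five concentrations spanning five log steps; cellular protein measured by sulforhodamine B colorimetry. A time-zero cell control and plates without drug are used to derive GI50, TGI and LC50 from log-concentration dose-response curves.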
# ACHN = experiment: Cytotoxicity against human ACHN cells assessed as growth inhibition after 48 hrs by SRB assay; in short: as §2
# LOX IMVI = experiment: Cytotoxicity against human LOXIMVI cells assessed as growth inhibition after 48 hrs by SRB assay; in short: as §2
# MDA-MB-468 = experiment: Cytotoxicity against human MDA-MB-468 cells assessed as growth inhibition after 48 hrs by SRB assay; in short: as §3
# UO-31 = experiment: (§4) Cytotoxicity against human UO31 cells assessed as growth inhibition after 48 hrs by SRB assay; in short: as §1
# [1] = as §4; settings: UO-31, 48 h; in short: as §1
# [2] = (§5) Cytotoxicity against human UACC257 cells assessed as growth inhibition after 48 hrs by SRB assay; settings: UACC-257, 48 h; in short: as §1
# UACC-257 = experiment: as §5; in short: as §1
# SNB-19 = experiment: Cytotoxicity against human SNB19 cells assessed as growth inhibition after 48 hrs by SRB assay; in short: as §1
# SK-MEL-5 = experiment: Cytotoxicity against human SK-MEL-5 cells assessed as growth inhibition after 48 hrs by SRB assay; in short: as §3
# [3] = (§6) Cytotoxicity against human OVCAR4 cells assessed as growth inhibition after 48 hrs by SRB assay; settings: OVCAR-4, 48 h; in short: as §3
# OVCAR-4 = experiment: as §6; in short: as §3
# OVCAR-3 = experiment: Cytotoxicity against human OVCAR3 cells assessed as growth inhibition after 48 hrs by SRB assay; in short: as §3
# IGROV-1 = experiment: Cytotoxicity against human IGROV1 cells assessed as growth inhibition after 48 hrs by SRB assay; in short: as §2
# COLO 205 = experiment: Cytotoxicity against human COLO205 cells assessed as growth inhibition after 48 hrs by SRB assay; in short: as §2
# 786-0 = experiment: Cytotoxicity against human 786-0 cells assessed as growth inhibition after 48 hrs by SRB assay; in short: as §2
# NCI-H322M = experiment: Cytotoxicity against human NCI-H322M cells assessed as growth inhibition after 48 hrs by SRB assay; in short: as §3
# A498 = experiment: Cytotoxicity against human A498 cells assessed as growth inhibition after 48 hrs by SRB assay; in short: as §2
# [4] = (§7) Cytotoxicity against human Hs578T cells assessed as growth inhibition after 48 hrs by SRB assay; settings: Hs-578T; in short: as §2
# Hs-578T = experiment: as §7; in short: as §2
# HCT-116 = experiment: Cytotoxicity against human HCT116 cells assessed as growth inhibition after 48 hrs by SRB assay; in short: as §2
# SF-539 = experiment: Cytotoxicity against human SF539 cells assessed as growth inhibition after 48 hrs by SRB assay; in short: as §3
# BT-549 = experiment: Cytotoxicity against human BT549 cells assessed as growth inhibition after 48 hrs by SRB assay; in short: as §2
# PC-3 = experiment: Cytotoxicity against human PC3 cells assessed as growth inhibition after 48 hrs by SRB assay; in short: as §3
# UACC-62 = experiment: Cytotoxicity against human UACC62 cells assessed as growth inhibition after 48 hrs by SRB assay; in short: as §1
# EKVX = experiment: (§8) Cytotoxicity against human EKVX cells assessed as growth inhibition after 48 hrs by SRB assay; in short: as §2
# [5] = as §8; in short: as §2
# SF-268 = experiment: Cytotoxicity against human SF268 cells assessed as growth inhibition after 48 hrs by SRB assay; in short: as §3
# [6] = Cytotoxicity against human Hs578T cells assessed as cell growth at 10 uM after 48 hrs by SRB assay; settings: Hs-578T, read-out: Activity
# [7] = read-out: LC50 (the source's name)
smiles,measurement,setting,value
O=C1c2ccccc2C(=O)c2c1ccc1nc(SCCN3CCCC3)[nH]c21,GI50,SR,1.48 µM
same,LC50 (50% lethal concentration),SR,86.3 µM
same,TGI,SR,4.19 µM
same,growth inhibition (GI),SR,Dose-dependent effect
same,growth inhibition (GI),HCC 2998,Dose-dependent effect
same,GI50,"HCC 2998; HCC 2998, 48 h",4.91 µM
same,TGI,"HCC 2998; HCC 2998, 48 h",18.5 µM
same,CC50,"HCC 2998; HCC 2998, 48 h, read-out: LC50 (the source's name)",46 µM
same,growth inhibition (GI),HCT-15,Dose-dependent effect
same,GI50,"HCT-15; HCT-15, 48 h",1.62 µM
same,LC50 (concentration killing 50% of cells),"HCT-15; HCT-15, 48 h",34.7 µM
same,TGI,"HCT-15; HCT-15, 48 h",10.3 µM
same,growth inhibition (GI),NCI-H23,Dose-dependent effect
same,TGI,"NCI-H23; NCI-H23, 48 h",25.7 µM
same,GI50,ACHN,2.34 µM
same,TGI,ACHN,16.5 µM
same,growth inhibition (GI),ACHN,Dose-dependent effect
same,CC50,ACHN; [7],41.1 µM
same,GI50,LOX IMVI,1.43 µM
same,LC50,LOX IMVI,6.25 µM
same,TGI,LOX IMVI,2.99 µM
same,growth inhibition (GI),LOX IMVI,Dose-dependent effect
same,growth inhibition (GI),MDA-MB-468,Dose-dependent effect
same,GI50,"MDA-MB-468; MDA-MB-468, 48 h",1.33 µM
same,LC50,"MDA-MB-468; MDA-MB-468, 48 h",7.05 µM
same,TGI,"MDA-MB-468; MDA-MB-468, 48 h",3.06 µM
same,growth inhibition (GI),UO-31,Dose-dependent effect
same,GI50,[1],2.08 µM
same,LC50,[1],44.9 µM
same,TGI,[1],15.8 µM
same,GI50,[2],18 µM
same,LC50,[2],56.8 µM
same,TGI,[2],31.9 µM
same,growth inhibition (GI),UACC-257,Dose-dependent effect
same,growth inhibition (GI),SNB-19,Dose-dependent effect
same,GI50,"SNB-19; SNB-19, 48 h",17.1 µM
same,LC50,"SNB-19; SNB-19, 48 h",59.7 µM
same,TGI,"SNB-19; SNB-19, 48 h",31.9 µM
same,growth inhibition (GI),SK-MEL-5,Dose-dependent effect
same,GI50,"SK-MEL-5; SK-MEL-5, 48 h",12.9 µM
same,LC50 (concentration killing 50% of cells relative to time zero),"SK-MEL-5; SK-MEL-5, 48 h",54.8 µM
same,TGI,"SK-MEL-5; SK-MEL-5, 48 h",26.6 µM
same,GI50,[3],1.89 µM
same,LC50 (concentration killing 50% of cells),[3],38.9 µM
same,TGI,[3],7.34 µM
same,growth inhibition (GI),OVCAR-4,Dose-dependent effect
same,growth inhibition (GI),OVCAR-3,Dose-dependent effect
same,GI50,"OVCAR-3; OVCAR-3, 48 h",2.76 µM
same,LC50 (50% lethal concentration),"OVCAR-3; OVCAR-3, 48 h",35.6 µM
same,TGI,"OVCAR-3; OVCAR-3, 48 h",11.1 µM
same,growth inhibition (GI),IGROV-1,Dose-dependent effect
same,GI50,"IGROV-1; IGROV-1, 48 h",0.56 µM
same,LC50,"IGROV-1; IGROV-1, 48 h",22.4 µM
same,TGI,"IGROV-1; IGROV-1, 48 h",3.39 µM
same,growth inhibition (GI),COLO 205,Dose-dependent effect
same,GI50,"COLO 205; COLO 205, 48 h",3.07 µM
same,LC50,"COLO 205; COLO 205, 48 h",58.6 µM
same,TGI,"COLO 205; COLO 205, 48 h",16.7 µM
same,growth inhibition (GI),786-0,Dose-dependent effect
same,GI50,"786-0; 786-0, 48 h",11.7 µM
same,LC50 (concentration causing 50% net cell kill),"786-0; 786-0, 48 h",54.7 µM
same,TGI,"786-0; 786-0, 48 h",25.3 µM
same,TGI,NCI-H322M,21.4 µM
same,growth inhibition (GI),NCI-H322M,Dose-dependent effect
same,growth inhibition (GI),A498,Dose-dependent effect
same,GI50,"A498; A498, 48 h",5.82 µM
same,TGI,"A498; A498, 48 h",21.3 µM
same,CC50,"A498; A498, 48 h, read-out: LC50 (the source's name)",49.4 µM
same,GI50,[4],6.24 µM
same,TGI,[4],25.8 µM
same,CC50,[4]; [7],79.9 µM
same,growth inhibition (GI),Hs-578T,Dose-dependent effect
same,growth inhibition (GI),HCT-116,Dose-dependent effect
same,GI50,"HCT-116; HCT-116, 48 h",1.64 µM
same,LC50,"HCT-116; HCT-116, 48 h",8.15 µM
same,TGI,"HCT-116; HCT-116, 48 h",3.66 µM
same,growth inhibition (GI),SF-539,Dose-dependent effect
same,GI50,"SF-539; SF-539, 48 h",6.79 µM
same,TGI,"SF-539; SF-539, 48 h",20.2 µM
same,CC50,"SF-539; SF-539, 48 h, read-out: LC50 (the source's name)",47.4 µM
same,growth inhibition (GI),BT-549,Dose-dependent effect
same,GI50,"BT-549; BT-549, 48 h",12.5 µM
same,LC50 (concentration killing 50% of cells),"BT-549; BT-549, 48 h",55.8 µM
same,TGI,"BT-549; BT-549, 48 h",26.4 µM
same,growth inhibition (GI),PC-3,Dose-dependent effect
same,GI50,"PC-3; PC-3, 48 h",2.57 µM
same,LC50,"PC-3; PC-3, 48 h",43.4 µM
same,TGI,"PC-3; PC-3, 48 h",11 µM
same,growth inhibition (GI),UACC-62,Dose-dependent effect
same,GI50,"UACC-62; UACC-62, 48 h",15.8 µM
same,LC50,"UACC-62; UACC-62, 48 h",57.4 µM
same,TGI,"UACC-62; UACC-62, 48 h",30.1 µM
same,growth inhibition (GI),EKVX,Dose-dependent effect
same,TGI,[5],26.5 µM
same,growth inhibition (GI),SF-268,Dose-dependent effect
same,GI50,"SF-268; SF-268, 48 h",9.54 µM
same,LC50 (concentration killing 50% of cells relative to time zero),"SF-268; SF-268, 48 h",52.9 µM
same,TGI,"SF-268; SF-268, 48 h",22.8 µM
O=C1c2ccccc2C(=O)c2c1ccc1[nH]c(=S)[nH]c21,growth at 10 µM,[6],104%
